Experimental data as given in ChEMBL document CHEMBL4130566, “χ-Space Screening of Dermorphin-Based Tetrapeptides through Use of Constrained Arylazepinone and Quinolinone Scaffolds” (ACS Med Chem Lett, 2017).
Square brackets hold non-standard residues; d marks the D form. Peptide text beside a SMILES is read from it.

What was measured:
[1] = target: T1, Mu-type opioid receptor (Cavia porcellus, UniProt P97266); test: (§1) Agonist activity at mu-opioid receptor in guinea pig ileum assessed as inhibition of electrically induced contractions; format: functional
T1 sequence (P97266 whole entry): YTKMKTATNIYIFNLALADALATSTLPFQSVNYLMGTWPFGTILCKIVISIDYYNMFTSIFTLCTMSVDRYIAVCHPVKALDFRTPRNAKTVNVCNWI
Summary of the method: (§2)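 Guinea pig ileum (GPI) serves as the MOP-representative tissue and mouse vas deferens (MVD) as the DOP-representative tissue. Values are reported as IC50.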

[2] = target: T2, Delta-type opioid receptor (Mus musculus, UniProt P32300); test: Agonist activity at delta-type opioid receptor in mouse vas deferens assessed as inhibition of electrically stimulated contractions; format: functional; summary of the method: as §2
T2 sequence (P32300 whole entry): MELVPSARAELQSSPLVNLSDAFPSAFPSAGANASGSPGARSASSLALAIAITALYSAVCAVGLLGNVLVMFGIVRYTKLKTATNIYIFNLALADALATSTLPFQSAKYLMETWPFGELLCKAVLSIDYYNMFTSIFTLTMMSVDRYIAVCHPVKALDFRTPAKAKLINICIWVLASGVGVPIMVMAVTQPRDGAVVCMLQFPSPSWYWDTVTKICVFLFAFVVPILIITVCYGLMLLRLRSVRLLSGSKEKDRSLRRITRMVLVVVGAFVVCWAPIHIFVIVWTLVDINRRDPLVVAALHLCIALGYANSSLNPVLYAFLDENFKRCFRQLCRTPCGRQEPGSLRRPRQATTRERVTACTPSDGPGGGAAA

[3] = target: Mu-type opioid receptor (Mus musculus, UniProt P42866); test: Displacement of [125I]-DAMGO from mouse FLAG-tagged Mu-type opioid receptor expressed in HEK293 cell membranes after 60 mins by gamma counting analysis
Sequence of Mu-type opioid receptor (Mus musculus, UniProt P42866) (P42866 whole entry): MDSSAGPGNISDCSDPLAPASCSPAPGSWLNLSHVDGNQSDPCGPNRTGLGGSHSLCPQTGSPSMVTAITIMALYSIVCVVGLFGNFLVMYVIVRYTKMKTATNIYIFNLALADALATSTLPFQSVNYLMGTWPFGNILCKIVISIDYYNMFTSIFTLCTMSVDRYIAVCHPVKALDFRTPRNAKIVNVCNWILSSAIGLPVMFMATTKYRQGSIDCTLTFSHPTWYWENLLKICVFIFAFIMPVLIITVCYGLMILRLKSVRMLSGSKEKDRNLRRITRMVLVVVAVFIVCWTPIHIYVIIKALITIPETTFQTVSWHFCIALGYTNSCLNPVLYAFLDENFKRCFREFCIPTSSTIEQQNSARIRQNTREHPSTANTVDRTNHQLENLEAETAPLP
Summary of the method: (§3)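 Competitive radioligand displacement binding in HEK293 cells expressing MOP or DOP. The MOP-selective tracer is [125I]-DAMGO and the DOP-selective tracer is [125I]-Deltorphin II. Values are reported as IC50.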

[4] = species on record: Mus musculus; test: Selectivity ratio of IC50 for mouse FLAG-tagged delta-type opioid receptor expressed in HEK293 cell membranes to IC50 for mouse FLAG-tagged Mu-type opioid receptor expressed in HEK293 cell membranes; format: cell-based
[5] = target: T2, Delta-type opioid receptor; test: Displacement of [125I]-Deltorphin II from mouse FLAG-tagged delta-type opioid receptor expressed in HEK293 cell membranes after 60 mins by gamma counting analysis; summary of the method: as §3
[6] = target: Mu-type opioid receptor (Cavia porcellus) (UniProt P97266); test: as §1; format: functional; summary of the method: as §2
Sequence of Mu-type opioid receptor (Cavia porcellus) (P97266 whole entry): as the sequence (P97266 whole entry) above

[7] = target: Mu-type opioid receptor (Homo sapiens, UniProt P35372); test: Binding affinity to Mu-type opioid receptor (unknown origin)
Sequence of Mu-type opioid receptor (Homo sapiens, UniProt P35372) (P35372 whole entry): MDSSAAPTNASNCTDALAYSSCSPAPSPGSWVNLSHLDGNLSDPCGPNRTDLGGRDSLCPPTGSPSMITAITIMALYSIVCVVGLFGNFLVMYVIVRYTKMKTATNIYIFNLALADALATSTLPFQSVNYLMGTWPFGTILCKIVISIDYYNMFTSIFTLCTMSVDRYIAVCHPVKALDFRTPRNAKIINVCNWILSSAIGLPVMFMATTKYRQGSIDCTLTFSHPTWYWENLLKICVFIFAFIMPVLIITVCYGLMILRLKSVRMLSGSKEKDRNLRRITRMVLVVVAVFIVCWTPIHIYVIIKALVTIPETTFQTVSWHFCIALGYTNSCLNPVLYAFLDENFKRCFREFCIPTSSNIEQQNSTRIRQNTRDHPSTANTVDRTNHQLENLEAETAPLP

[8] = target: Delta-type opioid receptor (Homo sapiens, UniProt P41143); test: Binding affinity to delta-type opioid receptor (unknown origin)
Sequence of Delta-type opioid receptor (Homo sapiens, UniProt P41143) (P41143 whole entry): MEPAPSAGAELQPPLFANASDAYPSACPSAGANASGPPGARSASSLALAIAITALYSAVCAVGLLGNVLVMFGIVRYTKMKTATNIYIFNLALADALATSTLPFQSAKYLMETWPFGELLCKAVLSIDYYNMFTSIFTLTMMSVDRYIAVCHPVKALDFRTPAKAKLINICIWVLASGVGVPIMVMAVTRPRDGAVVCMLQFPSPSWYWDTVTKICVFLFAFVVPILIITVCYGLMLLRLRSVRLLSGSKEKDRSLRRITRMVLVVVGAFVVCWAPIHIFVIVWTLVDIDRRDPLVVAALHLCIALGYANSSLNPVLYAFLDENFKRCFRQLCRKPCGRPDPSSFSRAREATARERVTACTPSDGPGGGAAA

[9] = target: T3, Delta-type opioid receptor (Rattus norvegicus, UniProt P33533); test: Displacement of [H][p-ClPhe4]-DPDPE from delta-type opioid receptor in Sprague-Dawley rat brain homogenates after 180 mins by scintillation counting
T3 sequence (P33533 whole entry): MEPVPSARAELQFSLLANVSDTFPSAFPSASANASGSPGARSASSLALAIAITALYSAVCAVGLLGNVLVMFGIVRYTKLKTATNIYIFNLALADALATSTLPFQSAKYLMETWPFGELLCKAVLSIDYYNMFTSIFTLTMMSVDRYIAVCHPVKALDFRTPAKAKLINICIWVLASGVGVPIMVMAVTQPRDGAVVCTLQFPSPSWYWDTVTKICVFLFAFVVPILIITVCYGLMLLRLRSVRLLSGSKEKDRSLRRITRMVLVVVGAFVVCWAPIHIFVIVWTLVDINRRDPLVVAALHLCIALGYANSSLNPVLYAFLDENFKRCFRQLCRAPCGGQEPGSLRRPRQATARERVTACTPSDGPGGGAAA

[10] = target: T1, Mu-type opioid receptor; test: Agonist activity at mu-opioid receptor in Hartley guinea pig ileum assessed as inhibition of electrically induced contractions after 3 mins post dose; format: functional; summary of the method: as §2
[11] = target: T4, Mu-type opioid receptor (Rattus norvegicus, UniProt P33535); test: Displacement of [3H]-CTOP from Mu-type opioid receptor in Sprague-Dawley rat brain homogenate after 180 mins by scintillation counting
T4 sequence (P33535 whole entry): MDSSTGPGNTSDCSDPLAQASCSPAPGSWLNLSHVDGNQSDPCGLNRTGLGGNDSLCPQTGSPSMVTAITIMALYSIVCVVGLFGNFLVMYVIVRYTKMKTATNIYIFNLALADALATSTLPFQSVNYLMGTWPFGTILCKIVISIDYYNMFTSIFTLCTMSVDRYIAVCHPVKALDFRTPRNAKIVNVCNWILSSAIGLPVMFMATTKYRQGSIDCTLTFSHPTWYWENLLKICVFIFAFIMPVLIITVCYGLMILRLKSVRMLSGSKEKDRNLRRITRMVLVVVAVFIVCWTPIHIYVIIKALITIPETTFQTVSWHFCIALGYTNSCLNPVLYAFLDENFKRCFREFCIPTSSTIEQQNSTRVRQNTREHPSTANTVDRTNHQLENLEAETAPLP

[12] = target: T2, Delta-type opioid receptor; test: Agonist activity at delta-type opioid receptor in ICR mouse vas deferens assessed as […] of electrically stimulated contractions after 3 mins post dose; format: functional
[13] = target: T3, Delta-type opioid receptor; test: Displacement of [3H][Ile5,6]-deltorphin II from delta-type opioid receptor in Sprague-Dawley rat brain membranes; format: cell membranes, Membrane
[14] = target: T4, Mu-type opioid receptor; test: Displacement of [3H]naloxone from Mu-type opioid receptor in Sprague-Dawley rat brain membranes; format: cell membranes, Membrane
[15] = target: Delta-type opioid receptor (Mus musculus) (UniProt P32300); test: Antagonist activity at delta-type opioid receptor in mouse vas deferens assessed as inhibition of DPDPE-induced electrically stimulated contractions; format: functional
Sequence of Delta-type opioid receptor (Mus musculus) (P32300 whole entry): as the sequence (P32300 whole entry) above

[16] = target: Mu-type opioid receptor (Cavia porcellus) (UniProt P97266); test: Antagonist activity at mu-opioid receptor in guinea pig ileum assessed as inhibition of TAPP-induced reduction in electrically stimulated contractions; format: functional

| SMILES | IC50 [1] [nM] | IC50 [2] [nM] | IC50 [3] [nM] | Ratio IC50 [4] | IC50 [5] [nM] | further results |
| --- | --- | --- | --- | --- | --- | --- |
| C[C@@H](NC(=O)[C@@H](N)Cc1ccc(O)cc1)C(=O)N[C@@H](Cc1ccccc1)C(=O)NCC(=O)N[C@@H](Cc1ccc(O)cc1)C(=O)N1CCC[C@H]1C(=O)N[C@@H](CO)C(N)=O [DERMORPHIN] | 1.06 |  |  |  |  |  |
| Cc1cc(O)cc(C)c1C[C@H](N)C(=O)N[C@H](C)C(=O)N[C@H]1Cc2c(ccc3ccccc23)CN(CC(N)=O)C1=O | 1.13 | 0.86 | 0.39 | 5 | 2.07 |  |
| Cc1cc(O)cc(C)c1C[C@H](N)C(=O)N[C@H](CCCNC(=N)N)C(=O)N[C@H]1Cc2ccccc2N(CC(N)=O)C1=O |  | 90.5 | 1.62 | 389 | 630 | IC35 [6]: 33.7 nM |
| Cc1cc(O)cc(C)c1C[C@H](N)C(=O)N[C@H](CCCN=C(N)N)C(=O)N[C@H]1Cc2ccccc2CN(CC(N)=O)C1=O |  |  |  |  |  | Ki [7]: 0.15 nM; Ki [8]: 0.6 nM |
| Cc1cc(O)cc(C)c1C[C@H](N)C(=O)N[C@H](CCCNC(=N)N)C(=O)N[C@H]1Cc2ccc3ccccc3c2CN(CC(N)=O)C1=O | 21.4 | 114 | 2.19 | 70 | 153 |  |
| C[C@@H](NC(=O)[C@@H](N)Cc1ccc(O)cc1)C(=O)N[C@@H](Cc1ccccc1)C(=O)NCC(N)=O (H-Y[dA]FG-NH2) |  |  |  |  |  | IC50 [9]: 1250 nM; IC50 [10]: 35 nM; IC50 [11]: 36.7 nM; IC50 [12]: 263 nM |
| Cc1cc(O)cc(C)c1C[C@H](N)C(=O)N[C@H](CCCNC(=N)N)C(=O)N[C@H]1Cc2ccc(Br)cc2CN(CC(N)=O)C1=O |  | 8.51 | 0.76 | 80 | 60.7 | IC25 [6]: 22 nM |
| C[C@@H](NC(=O)[C@@H](N)Cc1ccc(O)cc1)C(=O)N[C@H]1Cc2ccccc2CN(CC(N)=O)C1=O | 50.4 | 47.1 |  |  |  | IC50 [13]: 15.8 nM; IC50 [14]: 34.4 nM |
| Cc1cc(O)cc(C)c1C[C@H](N)C(=O)N[C@H](CCCNC(=N)N)C(=O)N[C@H]1Cc2c(ccc3ccccc23)CN(CC(N)=O)C1=O | 0.252 | 1.42 | 0.33 | 3 | 1 |  |
| Cc1cc(O)cc(C)c1C[C@H](N)C(=O)N[C@H](C)C(=O)N[C@H]1Cc2ccc3ccccc3c2CN(CC(N)=O)C1=O |  |  | 1.78 | 94 | 167 | Ke [15]: 306 nM; Ke [16]: 2.88 nM |
| Cc1cc(O)cc(C)c1C[C@H](N)C(=O)N[C@H](C)C(=O)N[C@H]1Cc2cc3ccccc3cc2CN(CC(N)=O)C1=O |  |  |  |  |  | Ke [15]: 360 nM; Ke [16]: 5.53 nM |
| Cc1cc(O)cc(C)c1C[C@H](N)C(=O)N(C)[C@H](C)C(=O)N[C@H]1Cc2c(ccc3ccccc23)CN(CC(N)=O)C1=O | 0.43 | 1.09 | 0.35 | 4 | 1.47 |  |
